In ChEMBL document CHEMBL1132344, “Novel calcium antagonists with both calcium overload inhibition and antioxidant activity. 2. Structure-activity relationships of thiazolidinone derivatives” (J Med Chem, 1999):

Legend:
[1] = organism: Rattus norvegicus; test: Compound was tested in vitro for [Ca2+] antagonistic activity in K+-depolarized isolated rat aorta; assay type: functional
Outline: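 Thoracic aorta rings (2–3 mm) from male Sprague–Dawley rats (350–550 g), isometric tension in Krebs–Henseleit pH 7.4, 37 °C, 95% O2/5% CO2, 2 g resting tension. After a priming 30 mM K+ contraction and washout, second 30 mM K+ contraction; compound added cumulatively in half-log steps. IC50 = concentration relaxing contraction to 50%; mean ± SE, 2–8 experiments.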

[2] = organism: Oryctolagus cuniculus; test: In vitro inhibitory activity on soybean lipoxygenase-induced lipid peroxidations of rabbit low-density lipoprotein (LDL) at 5 uM dosage.; assay type: functional, organism-based
Outline: (§1)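 Rabbit LDL (Havel method) with compound, oxidised by soybean lipoxygenase type-1S (40 μg/mL final) for 24 h at 37 °C in CO2 incubator. LDL fraction separated by gel-permeation chromatography; fluorescence read at ex 360/em 430 nm. Expressed as percent of control.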

[3] = organism: Oryctolagus cuniculus; test: In vitro inhibitory activity on soybean lipoxygenase-induced lipid peroxidations of rabbit low-density lipoprotein (LDL) at 0.5 uM dosage; assay type: functional; outline: as §1
[4] = organism: Rattus norvegicus; test: Compound was tested for [Ca2+] overload inhibitory activity in the veratridine-induced [Ca2+] overload model of rat cardiac myocytes.; assay type: functional, organism-based
Outline: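 Ventricular myocytes isolated from male Sprague–Dawley rats (300–500 g) by enzyme perfusion; rod-shaped cells exposed to compound 30 min, then 50 μg/mL veratridine added. Survival judged by cell shape 5 min later. Value is molar concentration inhibiting cell death by >80%; 2–8 experiments, >50 rod-shaped myocytes each.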

[5] = organism: Oryctolagus cuniculus; test: in vitro inhibitory activity on soybean lipoxygenase-induced lipid peroxidations of rabbit low-density lipoprotein (LDL) at 5 uM dosage.; assay type: functional, organism-based; outline: as §1
[6] = organism: Oryctolagus cuniculus; test: in vitro inhibitory activity on soybean lipoxygenase-induced lipid peroxidations of rabbit low-density lipoprotein (LDL) at 0.5 uM dosage; assay type: functional; outline: as §1
[7] = test system: Canis familiaris; test: Effect on coronary blood flow (CBF) by intravenous administration of compound in anesthetized dogs.; assay type: functional, Canis lupus familiaris; design: concentration or dose not given beside the values
Outline: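 Male beagles (9–14 kg) under pentobarbital (35 mg/kg iv, then 3–5 mg/kg/h infusion), artificially ventilated, left thoracotomy. Compound given iv via cephalic vein at […]. Coronary blood flow change expressed as maximal percent change from pre-dose value; mean ± SE from 5–6 dogs or a single experiment.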

Structure (SMILES)	IC50 ([1]; Rattus norvegicus, Aorta)	IC50 ([4]; Rattus norvegicus)	other results
CN(CCCN1C(=O)CSC1c1cc(Cl)c(O)c(Cl)c1)CCOc1ccc2c(c1)OCO2 (stereo not drawn)	> 10 µM	–	–
CN(CCCN1C(=O)CSC1c1cc(C(C)(C)C)c(O)c(C(C)(C)C)c1)CCOc1ccc2c(c1)OCO2 (stereo in doubt; 1) [listing 1 of 2 here]	–	–	LDL oxidation [2]: 3%; LDL oxidation [3]: 12.9%
CN(CCCCN1C(=O)CSC1c1cc(C(C)(C)C)c(O)c(C(C)(C)C)c1)CCOc1ccc2c(c1)OCO2 (stereo not drawn)	0.21 µM	1 µM	–
CC(C)N(CCCN1C(=O)CSC1c1cc(C(C)(C)C)c(O)c(C(C)(C)C)c1)CCOc1ccc2c(c1)OCO2 (stereo not drawn)	0.45 µM	1 µM	–
CN(CCCN1C(=O)CSC1c1cc(C(C)(C)C)c(O)c(C(C)(C)C)c1)CCOc1ccc2c(c1)OCO2 (single isomer, unassigned; (+)) [listing 1 of 2 here]	–	–	LDL oxidation [5]: 5.9%; LDL oxidation [6]: 13.5%
COc1c(C(C)(C)C)cc(C2SCC(=O)N2CCCN(C)CCOc2ccc3c(c2)OCO3)cc1C(C)(C)C (stereo not drawn)	0.036 µM	1 µM	LDL oxidation [5]: 39.7%; LDL oxidation [6]: 91.6%
CN(CCCOc1ccc2c(c1)OCO2)CCCN1C(=O)CSC1c1cc(C(C)(C)C)c(O)c(C(C)(C)C)c1 (stereo not drawn)	0.078 µM	0.32 µM	LDL oxidation [5]: 3.9%; LDL oxidation [6]: 16.4%; CBF increasing activity [7]: 23%
CN(CCCN1C(=O)CSC1c1ccc(O)c(C(C)(C)C)c1)CCOc1ccc2c(c1)OCO2 (stereo not drawn)	0.56 µM	–	–
CN(CCCN1C(=O)CSC1c1cc(C(C)(C)C)c(O)c(C(C)(C)C)c1)CCOc1ccc2c(c1)OCO2 (single isomer, unassigned; (-)) [listing 1 of 2 here]	–	–	LDL oxidation [5]: 3.9%; LDL oxidation [6]: 16.4%
CC(C)c1cc(C2SCC(=O)N2CCCN(C)CCOc2ccc3c(c2)OCO3)cc(C(C)C)c1O (stereo not drawn)	0.14 µM	0.32 µM	–
CN(CCOc1ccc2c(c1)OCO2)CCN1C(=O)CSC1c1cc(C(C)(C)C)c(O)c(C(C)(C)C)c1 (stereo not drawn)	0.36 µM	–	–
CN(CCCN1C(=O)CSC1c1cc(C(C)(C)C)c(O)c(C(C)(C)C)c1)CCOc1ccc2c(c1)OCO2 (single isomer, unassigned; (-)) [listing 2 of 2 here]	–	–	CBF increasing activity [7]: 117%; IC50 [4]: 0.32 µM; IC50 [1]: 0.033 µM
CN(CCCN1C(=S)CSC1c1cc(C(C)(C)C)c(O)c(C(C)(C)C)c1)CCOc1ccc2c(c1)OCO2 (stereo not drawn)	0.16 µM	–	LDL oxidation [5]: 11.3%; LDL oxidation [6]: 22.8%
CN(CCCCOc1ccc2c(c1)OCO2)CCCN1C(=O)CSC1c1cc(C(C)(C)C)c(O)c(C(C)(C)C)c1 (stereo not drawn)	0.2 µM	0.32 µM	–
CN(CCCCCN1C(=O)CSC1c1cc(C(C)(C)C)c(O)c(C(C)(C)C)c1)CCOc1ccc2c(c1)OCO2 (stereo not drawn)	0.28 µM	–	LDL oxidation [5]: 5.9%
Cc1c(C)c2c(c(C)c1O)CC[C@@](C)(CCC[C@H](C)CCC[C@H](C)CCCC(C)C)O2 [ALPHA-TOCOPHEROL]	60.2 µM	13.2 µM	–
CCN(CCCN1C(=O)CSC1c1cc(C(C)(C)C)c(O)c(C(C)(C)C)c1)CCOc1ccc2c(c1)OCO2 (stereo not drawn)	0.063 µM	0.32 µM	LDL oxidation [5]: 6.4%; LDL oxidation [6]: 16.8%; CBF increasing activity [7]: 52%
COc1cc(C2SCC(=O)N2CCCN(C)CCOc2ccc3c(c2)OCO3)cc(OC)c1O (stereo not drawn)	4.1 µM	–	–
CC(C)(C)c1cc(C2SCC(=O)N2CCCNCCOc2ccc3c(c2)OCO3)cc(C(C)(C)C)c1O (stereo not drawn)	0.16 µM	1 µM	–
CC(C)(C)c1cc(C2SCC(=O)N2CCCN(CCO)CCOc2ccc3c(c2)OCO3)cc(C(C)(C)C)c1O (stereo not drawn)	0.32 µM	–	–
CN(CCCN1C(=O)CSC1c1cc(C(C)(C)C)c(O)c(C(C)(C)C)c1)CCOc1ccc2c(c1)OCO2 (stereo in doubt; 1) [listing 2 of 2 here]	–	–	CBF increasing activity [7]: 96%; IC50 [1]: 0.062 µM
CN(CCCN1C(=O)CSC1c1cc(C(C)(C)C)c(O)c(C(C)(C)C)c1)CCOc1ccc2c(c1)OCO2 (single isomer, unassigned; (+)) [listing 2 of 2 here]	–	–	CBF increasing activity [7]: 16%; IC50 [4]: 0.32 µM; IC50 [1]: 0.34 µM
COc1ccc([C@@H]2Sc3ccccc3N(CCN(C)C)C(=O)[C@@H]2OC(C)=O)cc1 [DILTIAZEM]	0.1 µM	> 10 µM	LDL oxidation [5]: 111%; LDL oxidation [6]: 109%; CBF increasing activity [7]: 86%
Cc1cc(C2SCC(=O)N2CCCN(C)CCOc2ccc3c(c2)OCO3)cc(C)c1O (stereo not drawn)	2.3 µM	–	–
Cc1cc(C(C)(C)C)c(O)c(C(C)(C)C)c1 [BUTYLATED HYDROXYTOLUENE]	19.7 µM	0.9 µM	–
CN(CCCN1C(=O)C[S+]([O-])C1c1cc(C(C)(C)C)c(O)c(C(C)(C)C)c1)CCOc1ccc2c(c1)OCO2 (stereo not drawn)	0.79 µM	–	–
CN(CCCN1C(=O)CSC1c1ccc(O)cc1)CCOc1ccc2c(c1)OCO2 (stereo not drawn)	2.6 µM	–	–
Cc1cc(C2SCC(=O)N2CCCN(C)CCOc2ccc3c(c2)OCO3)cc(C(C)(C)C)c1O (stereo not drawn)	0.28 µM	–	–
Cc1cc(C2SCC(=O)N2CCCN(C)CCOc2ccc3c(c2)OCO3)c(C)c(C)c1O (stereo not drawn)	0.63 µM	–	–
CCc1cc(C2SCC(=O)N2CCCN(C)CCOc2ccc3c(c2)OCO3)cc(CC)c1O (stereo not drawn)	0.32 µM	–	–
